Columns and labels:
Type in all cases: functional
Settings in all cases: read-out: GI
CCRF-CEM = assay: Antitumor activity against human CCRF-CEM cells assessed as growth inhibition at 10 uM relative to control
How it was run: (§1)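 After drug addition, plates were incubated 48 h at 37 °C under 5% CO2. Adherent cells were fixed with cold TCA (10% final, 60 min, 4 °C) and suspension cells with 16% final TCA. Staining used 0.4% SRB in 1% acetic acid, solubilized in 10 mM trizma, read at A515. Percent growth was calculated from time-zero, control and treated absorbances.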

K562 = assay: Antitumor activity against human K562 cells assessed as growth inhibition at 10 uM relative to control; how it was run: as §1
MOLT-4 = assay: Antitumor activity against human MOLT-4 cells assessed as growth inhibition at 10 uM relative to control; how it was run: as §1
RPMI-8226 = assay: Antitumor activity against human RPMI-8226 cells assessed as growth inhibition at 10 uM relative to control; how it was run: as §1
EKVX = assay: Antitumor activity against human EKVX cells assessed as growth inhibition at 10 uM relative to control; how it was run: as §1
NCI-H226 = assay: Antitumor activity against human NCI-H226 cells assessed as growth inhibition at 10 uM relative to control; how it was run: as §1
NCI-H23 = assay: Antitumor activity against human NCI-H23 cells assessed as growth inhibition at 10 uM relative to control; how it was run: as §1
NCI-H322M = assay: Antitumor activity against human NCI-H322M cells assessed as growth inhibition at 10 uM relative to control; how it was run: as §1
NCI-H522 = assay: Antitumor activity against human NCI-H522 cells assessed as growth inhibition at 10 uM relative to control; how it was run: as §1
COLO 205 = assay: Antitumor activity against human COLO 205 cells assessed as growth inhibition at 10 uM relative to control; how it was run: as §1
HCT-116 = assay: Antitumor activity against human HCT-116 cells assessed as growth inhibition at 10 uM relative to control; how it was run: as §1
HCT-15 = assay: Antitumor activity against human HCT-15 cells assessed as growth inhibition at 10 uM relative to control; how it was run: as §1
HT-29 = assay: Antitumor activity against human HT-29 cells assessed as growth inhibition at 10 uM relative to control; how it was run: as §1
KM12 = assay: Antitumor activity against human KM12 cells assessed as growth inhibition at 10 uM relative to control; how it was run: as §1
SW-620 = assay: Antitumor activity against human SW-620 cells assessed as growth inhibition at 10 uM relative to control
How it was run: (§2)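 Drug exposure 48 h at 37 °C, 5% CO2. Adherent cells fixed with cold TCA (10% final), suspension cells with TCA (16% final). Stained with 0.4% SRB in 1% acetic acid, dissolved in 10 mM Tris, A515. Growth relative to time-zero and untreated control.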

SF-268 = assay: Antitumor activity against human SF-268 cells assessed as growth inhibition at 10 uM relative to control; how it was run: as §1
SF-539 = assay: Antitumor activity against human SF-539 cells assessed as growth inhibition at 10 uM relative to control; how it was run: as §1
SNB-19 = assay: Antitumor activity against human SNB-19 cells assessed as growth inhibition at 10 uM relative to control; how it was run: as §2
SNB-75 = assay: Antitumor activity against human SNB-75 cells assessed as growth inhibition at 10 uM relative to control; how it was run: as §2
U-251 = assay: Antitumor activity against human U-251 cells assessed as growth inhibition at 10 uM relative to control; how it was run: as §2
LOX IMVI = assay: Antitumor activity against human LOX IMVI cells assessed as growth inhibition at 10 uM relative to control; how it was run: as §1
Malme-3M = assay: Antitumor activity against human Malme-3M cells assessed as growth inhibition at 10 uM relative to control; how it was run: as §1
M14 = assay: Antitumor activity against human M14 cells assessed as growth inhibition at 10 uM relative to control; how it was run: as §1
MDA-MB-435 = assay: Antitumor activity against human MDA-MB-435 cells assessed as growth inhibition at 10 uM relative to control; how it was run: as §1
SK-MEL-2 = assay: Antitumor activity against human SK-MEL-2 cells assessed as growth inhibition at 10 uM relative to control; how it was run: as §1
SK-MEL-28 = assay: Antitumor activity against human SK-MEL-28 cells assessed as growth inhibition at 10 uM relative to control; how it was run: as §2
SK-MEL-5 = assay: Antitumor activity against human SK-MEL-5 cells assessed as growth inhibition at 10 uM relative to control; how it was run: as §2
UACC-257 = assay: Antitumor activity against human UACC-257 cells assessed as growth inhibition at 10 uM relative to control; how it was run: as §2
UACC-62 = assay: Antitumor activity against human UACC-62 cells assessed as growth inhibition at 10 uM relative to control; how it was run: as §2
OVCAR-3 = assay: Antitumor activity against human OVCAR-3 cells assessed as growth inhibition at 10 uM relative to control; how it was run: as §1
OVCAR-5 = assay: Antitumor activity against human OVCAR-5 cells assessed as growth inhibition at 10 uM relative to control; how it was run: as §1
OVCAR-8 = assay: Antitumor activity against human OVCAR-8 cells assessed as growth inhibition at 10 uM relative to control; how it was run: as §1
NCI/ADR-RES = assay: Antitumor activity against human NCI-ADR-RES cells assessed as growth inhibition at 10 uM relative to control; how it was run: as §1
SK-OV-3 = assay: Antitumor activity against human SK-OV-3 cells assessed as growth inhibition at 10 uM relative to control; how it was run: as §2
786-0 = assay: Antitumor activity against human 786-0 cells assessed as growth inhibition at 10 uM relative to control; how it was run: as §1
A498 = assay: Antitumor activity against human A498 cells assessed as growth inhibition at 10 uM relative to control; how it was run: as §1
ACHN = assay: Antitumor activity against human ACHN cells assessed as growth inhibition at 10 uM relative to control; how it was run: as §1
CAKI-1 = assay: Antitumor activity against human CAKI-1 cells assessed as growth inhibition at 10 uM relative to control; how it was run: as §1
RXF 393 = assay: Antitumor activity against human RXF 393 cells assessed as growth inhibition at 10 uM relative to control; how it was run: as §1
SN12C = assay: Antitumor activity against human SN12C cells assessed as growth inhibition at 10 uM relative to control; how it was run: as §2
TK-10 = assay: Antitumor activity against human TK-10 cells assessed as growth inhibition at 10 uM relative to control; how it was run: as §2
PC-3 = assay: Antitumor activity against human PC-3 cells assessed as growth inhibition at 10 uM relative to control; how it was run: as §1
DU-145 = assay: Antitumor activity against human DU-145 cells assessed as growth inhibition at 10 uM relative to control; how it was run: as §1
MCF7 = assay: Antitumor activity against human MCF7 cells assessed as growth inhibition at 10 uM relative to control; how it was run: as §1
BT-549 = assay: Antitumor activity against human BT-549 cells assessed as growth inhibition at 10 uM relative to control; how it was run: as §1
T47D = assay: Antitumor activity against human T47D cells assessed as growth inhibition at 10 uM relative to control; how it was run: as §2

N#Cc1c(-c2ccc(Cl)cc2)nc(N/N=C/c2cccc(Br)c2)nc1N1CCOCC1
inhibition of growth at 10 µM (CCRF-CEM): 49.7% | inhibition of growth at 10 µM (K562): 87.4% | inhibition of growth at 10 µM (MOLT-4): 63.9% | inhibition of growth at 10 µM (RPMI-8226): 44% | inhibition of growth at 10 µM (EKVX): 31.2% | inhibition of growth at 10 µM (NCI-H226): 28.8% | inhibition of growth at 10 µM (NCI-H23): < 1% | inhibition of growth at 10 µM (NCI-H322M): < 1% | inhibition of growth at 10 µM (NCI-H522): < 1% | inhibition of growth at 10 µM (COLO 205): 56% | inhibition of growth at 10 µM (HCT-116): 38.5% | inhibition of growth at 10 µM (HCT-15): 91.6% | inhibition of growth at 10 µM (HT-29): 71% | inhibition of growth at 10 µM (KM12): 19% | inhibition of growth at 10 µM (SW-620): 68.5% | inhibition of growth at 10 µM (SF-268): 10.8% | inhibition of growth at 10 µM (SF-539): 21.2% | inhibition of growth at 10 µM (SNB-19): < 1% | inhibition of growth at 10 µM (SNB-75): 23.2% | inhibition of growth at 10 µM (U-251): 38.4% | inhibition of growth at 10 µM (LOX IMVI): 20.2% | inhibition of growth at 10 µM (Malme-3M): < 1% | inhibition of growth at 10 µM (M14): 37.6% | inhibition of growth at 10 µM (MDA-MB-435): < 1% | inhibition of growth at 10 µM (SK-MEL-2): < 1% | inhibition of growth at 10 µM (SK-MEL-28): < 1% | inhibition of growth at 10 µM (SK-MEL-5): 14.4% | inhibition of growth at 10 µM (UACC-257): 13.5% | inhibition of growth at 10 µM (UACC-62): < 1% | inhibition of growth at 10 µM (OVCAR-3): < 1% | inhibition of growth at 10 µM (OVCAR-5): 17.9% | inhibition of growth at 10 µM (OVCAR-8): < 1% | inhibition of growth at 10 µM (NCI/ADR-RES): < 1% | inhibition of growth at 10 µM (SK-OV-3): < 1% | inhibition of growth at 10 µM (786-0): 38.2% | inhibition of growth at 10 µM (A498): < 1% | inhibition of growth at 10 µM (ACHN): 28.5% | inhibition of growth at 10 µM (CAKI-1): 1% | inhibition of growth at 10 µM (RXF 393): < 1% | inhibition of growth at 10 µM (SN12C): < 1% | inhibition of growth at 10 µM (TK-10): < 1% | inhibition of growth at 10 µM (PC-3): 38.8% | inhibition of growth at 10 µM (DU-145): 40.4% | inhibition of growth at 10 µM (MCF7): < 27.5% | inhibition of growth at 10 µM (BT-549): < 1% | inhibition of growth at 10 µM (T47D): 32.5%

N#Cc1c(-c2ccc(Cl)cc2)nc(N/N=C/c2cccc(Cl)c2)nc1N1CCOCC1
inhibition of growth at 10 µM (CCRF-CEM): 27.5% | inhibition of growth at 10 µM (K562): 64.9% | inhibition of growth at 10 µM (MOLT-4): 46.7% | inhibition of growth at 10 µM (RPMI-8226): 35% | inhibition of growth at 10 µM (EKVX): 22.3% | inhibition of growth at 10 µM (NCI-H226): 10.7% | inhibition of growth at 10 µM (NCI-H23): < 1% | inhibition of growth at 10 µM (NCI-H322M): 11.2% | inhibition of growth at 10 µM (NCI-H522): < 1% | inhibition of growth at 10 µM (COLO 205): 39% | inhibition of growth at 10 µM (HCT-116): 29.2% | inhibition of growth at 10 µM (HCT-15): 64.6% | inhibition of growth at 10 µM (HT-29): 59.6% | inhibition of growth at 10 µM (KM12): < 1% | inhibition of growth at 10 µM (SW-620): 46.7% | inhibition of growth at 10 µM (SF-268): < 1% | inhibition of growth at 10 µM (SF-539): 20.9% | inhibition of growth at 10 µM (SNB-19): < 1% | inhibition of growth at 10 µM (SNB-75): 19.9% | inhibition of growth at 10 µM (U-251): < 1% | inhibition of growth at 10 µM (LOX IMVI): 14.5% | inhibition of growth at 10 µM (Malme-3M): < 1% | inhibition of growth at 10 µM (M14): 15.4% | inhibition of growth at 10 µM (MDA-MB-435): < 1% | inhibition of growth at 10 µM (SK-MEL-2): < 1% | inhibition of growth at 10 µM (SK-MEL-28): < 1% | inhibition of growth at 10 µM (SK-MEL-5): < 1% | inhibition of growth at 10 µM (UACC-257): 28.4% | inhibition of growth at 10 µM (UACC-62): < 1% | inhibition of growth at 10 µM (OVCAR-3): 12.6% | inhibition of growth at 10 µM (OVCAR-5): < 1% | inhibition of growth at 10 µM (OVCAR-8): < 1% | inhibition of growth at 10 µM (NCI/ADR-RES): 10.8% | inhibition of growth at 10 µM (SK-OV-3): < 1% | inhibition of growth at 10 µM (786-0): 29.9% | inhibition of growth at 10 µM (A498): 57.8% | inhibition of growth at 10 µM (ACHN): 25.7% | inhibition of growth at 10 µM (CAKI-1): 20.8% | inhibition of growth at 10 µM (RXF 393): < 1% | inhibition of growth at 10 µM (SN12C): < 1% | inhibition of growth at 10 µM (TK-10): < 1% | inhibition of growth at 10 µM (PC-3): 26.5% | inhibition of growth at 10 µM (DU-145): 24% | inhibition of growth at 10 µM (MCF7): < 14.1% | inhibition of growth at 10 µM (BT-549): < 1% | inhibition of growth at 10 µM (T47D): 23.4%

Source: ChEMBL document CHEMBL5376013, “Design, synthesis and biological evaluation of novel morpholinopyrimidine-5-carbonitrile derivatives as dual PI3K/mTOR inhibitors” (RSC Med Chem, 2024)
